CCR6 antag: antagonists of human CCR6 receptor; P51684; CHO-K1 CCR6 PathHunter beta-arrestin, luminescence, CCL20-stimulated; inhibition, % at 20 µM; 0.49% of 340,000 active;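 active means compounds whose inhibition of the agonist-driven luminescence signal at 20 µM reaches about 50%, limit read from the data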;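 further: cells stimulated with CCL20 at 14 nM final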
Target sequence (P51684 whole entry, looked up): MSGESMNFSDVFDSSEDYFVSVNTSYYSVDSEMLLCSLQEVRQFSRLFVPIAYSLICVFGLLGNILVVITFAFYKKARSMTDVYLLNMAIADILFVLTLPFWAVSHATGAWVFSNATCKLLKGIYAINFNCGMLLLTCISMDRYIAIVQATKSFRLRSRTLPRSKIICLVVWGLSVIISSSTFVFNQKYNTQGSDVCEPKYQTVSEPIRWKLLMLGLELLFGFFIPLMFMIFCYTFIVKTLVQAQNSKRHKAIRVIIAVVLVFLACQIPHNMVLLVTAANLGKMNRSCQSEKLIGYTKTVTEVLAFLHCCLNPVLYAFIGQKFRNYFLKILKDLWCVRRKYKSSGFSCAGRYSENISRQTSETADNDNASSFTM
APJ antagonist: blocks the human apelin receptor APJ | CHO-K1 APJ beta-arrestin complementation, luminescence | inhibition, % at 20 µM | 0.32% of 330,000 active;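 active means inhibition above about 40% at 20 µM, limit read from the data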;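 further: cells challenged with 10 nM apelin-13 agonist together with compound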
APJ agonist: APJ receptor agonism | activation, % at 20 µM | CHO-K1 APJ PathHunter beta-arrestin, luminescence; 0% DMSO wells, 100% apelin | 0.11% of 330,000 active;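 active means activation more than six SD over the plate average, tested at 20 µM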
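Material: engineered CHO-K1 APJ arrestin reporter cells; amount: 1000 CHO-K1 reporter cells seeded per well; incubation: compound stimulation 90 min at 25 °C, detection 60 min; signal: luminescent beta-gal fragment complementation, chemiluminescent substrate; read-out basis: APJ agonist activity; controls: DMSO-only wells as negative, 10 nM Apelin-13 as positive control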
EBI2 antag: EBI2 (human) antagonism. EBI2 beta-arrestin recruitment, luminescence, 7a,25-OHC stimulated. inhibition, % at 5 µM. 0.81% of 360,000 active. AID 651636. P32249; in the data active means inhibition above about 38%;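 further: enzyme fragment complementation signal reports receptor beta-arrestin coupling in cells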
GAA850 FXN act: frataxin GAA850 promoter activation; activation, % at 6 µM; 0.56% of 360,000 active; HEK293 lucGAA850 FXN promoter luciferase reporter, 24 h; percent of 10 µM SAHA response;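 active means activation above the average of all compounds screened plus 3 SD, cutoff fixed separately per campaign, cut at about 7.5% in these data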
CXCR6 block: inhibitors of human CXCR6 receptor; 0.36% of 360,000 active; AID 602244; CHO-K1 PathHunter CXCR6 beta-arrestin, luminescence; inhibition, % at 20 µM; in the data active means inhibition above about 34%, passing the limit was not always enough;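 further: antagonist mode with CXCL16 agonist at 10 nM final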
APJ ag confirm: confirmation of human APJ apelin receptor agonists | 10% of 310 active | CHO-K1 APJ PathHunter beta-arrestin, luminescence | activation, % at 20 µM | shares compounds with APJ agonist;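 active means activation above 40%, taking the highest of four retests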
Each line names hits and unclear results; the compound was inactive in the other large screens (follow-up assays come after a bar, where shown). Shown are actives, neighbours in structure and some others; about 2% of the full set was active somewhere.

COc1cc(/C=C(/C#N)c2nc3ccccc3[nH]2)ccc1OCC(=O)Nc1ccccc1C(C)C	APJ agonist 29 | APJ ag confirm inactive
C=CCn1c(SCC(=O)N2CCN(c3ccccc3)CC2)nc2c([nH]c3ccccc32)c1=O	APJ agonist 65 | APJ ag confirm inactive
COc1ccc(C2=NN(C(=O)CSc3ncccn3)C(c3ccc(OC)cc3)C2)cc1 (centres undefined)	none
CC(=O)NC(CC(=O)NNC(=O)c1cc2ccccc2cc1O)c1ccccc1 (centres undefined)	APJ agonist 29.9 | APJ ag confirm inactive
COc1ccc([N+](=O)[O-])cc1C(=O)Nc1ccc(Cc2ccncc2)cc1	APJ agonist 15.9 | APJ ag confirm inactive
CCOC(=O)C1(C)CCCN1C(=O)c1sccc1C (centres undefined)	none (no result: CCR6 antag, APJ antagonist, APJ agonist)
Cc1cccc(NC(=S)NC(=O)CCc2ccccc2)c1	APJ agonist 19.2 | APJ ag confirm inactive
CCCOc1ccc(C(=O)N/N=C/c2c[nH]c3ccc(Br)cc23)cc1	none
O=C(CCCCn1cnc2c(=S)nc[nH]c21)Nc1ccc(C(=O)O)c(O)c1	none (no result: APJ antagonist, APJ agonist)
Nc1c2c(nc3ccccc13)CCCC2	none
CCc1nnc(NC(=O)CSc2nc3cccnc3n2C2CCCCC2)s1	APJ agonist 53 | APJ ag confirm 62
CC(=O)NC(c1ccccc1)c1nc(-c2ccc(Cl)cc2)cs1 (centres undefined)	none (no result: CCR6 antag, APJ antagonist, APJ agonist)
CCCCCCc1cc2cc(C(=O)Nc3ccccc3)c(=O)oc2cc1O	APJ agonist 11 | APJ ag confirm 43
CCN(CC)S(=O)(=O)c1ccc(OCC(=O)NC(=O)Cc2ccccc2)c([N+](=O)[O-])c1	APJ agonist 12 | APJ ag confirm inactive
COCCNc1nc(NCc2cccc(OC)c2)c2sc(-c3ccccc3)cc2n1	none (no result: CCR6 antag, APJ antagonist, APJ agonist)
C[C@@H]1CNC(=O)c2c(C(=O)Nc3cccc(Cl)c3)ncn21	none (no result: CCR6 antag, APJ antagonist, APJ agonist)
COc1ccc(-c2ccc(C(=O)Nc3ccc(C(C)C)cc3)c3occc23)c(C)c1	none (no result: CCR6 antag, APJ antagonist, APJ agonist)
c1ccc(-c2csc(Nc3ncccn3)n2)cc1	none
CSC[C@H]1CN(Cc2cccnc2)C(=O)[C@@H]1CC(=O)Nc1ccc(Br)cc1	none (no result: CCR6 antag, APJ antagonist, APJ agonist)
CCCc1cc(=O)oc2cc(OCC(=O)N3CC[C@@]4(O)CCCC[C@H]4C3)ccc12	none (no result: CCR6 antag, APJ antagonist, APJ agonist)
OCCNc1ncnc2c1ncn2[C@H]1CN(Cc2ccco2)C[C@@H](CO)O1	none (no result: CCR6 antag, APJ antagonist, APJ agonist)
CCCCc1ccc(N/C(N)=N/c2nc(C)cc(C)n2)cc1	APJ agonist 43.5 | APJ ag confirm inactive
Cc1ccc(-c2nn(-c3ccccc3)cc2/C=C/C(=O)OCC(=O)NC2CC2)o1	APJ agonist 12 | APJ ag confirm inactive
Cc1ccc(NC(=O)CSCC(=O)OC(C)C(=O)Nc2ccc(S(N)(=O)=O)cc2)c(C)c1 (centres undefined)	none
COC/C=C/C1=CC2=CC(=O)C(C)(OC(=O)c3cnc4ccccc4n3)C(=O)C2=CN1C1CCCC1 (centres undefined)	APJ agonist 121.9 (no result: CCR6 antag, EBI2 antag, GAA850 FXN act, CXCR6 block) | APJ ag confirm inactive
N/C(Cc1ccc(Cl)c(Cl)c1)=N\OC(=O)c1cccs1	APJ agonist 19 | APJ ag confirm 40
Cc1c2cc(O)c(=O)cc-2oc2cc(O)c(O)cc12	none
CCCCC[C@H]1CCCCC[C@H](O)C[C@@H](O)[C@H](O)/C=C/C(=O)O1	none (no result: CCR6 antag, APJ antagonist, APJ agonist, GAA850 FXN act)
CN1CCc2c(sc(/N=C/c3c[nH]c4ccccc34)c2C#N)C1	APJ agonist 38.1 | APJ ag confirm inactive
N/C(=N\OC(=O)c1ccc(Br)cc1)c1ccncc1	APJ agonist 12 | APJ ag confirm inactive
COc1ccc2c(c1OC)C(=O)N(c1nccs1)C2	none
CC(C)(C)C(=O)Nc1sc2c(c1C#N)CCN(Cc1ccccc1)C2	none
COc1cc(C(=O)NCC2CCCCC2)ccc1OCc1c(C)noc1C	none
COc1cccc(N2CCN(c3ncnc4c3[nH]c3ccccc34)CC2C)c1 (centres undefined)	APJ agonist 19 (no result: CCR6 antag, EBI2 antag, GAA850 FXN act, CXCR6 block) | APJ ag confirm 41

Source: PubChem
